Results reported in ChEMBL document CHEMBL1123208, “Quantitative structure-activity relationship of the mutagenicity of substituted N-nitroso-N-benzylmethylamines: possible implications for carcinogenicity” (J Med Chem, 1986).

Tests used:
Salmonella typhimurium [1] = test: compound was tested for mutagenicity against Salmonella tester strain TA 1535 with out hamster S9 mix (3 mg/plate) in cells at dose of 500 ug
Salmonella typhimurium [2] = test: compound was tested for mutagenicity against Salmonella tester strain TA 1535 with hamster S9 mix (3 mg/plate) in cells at dose of 500 ug
[3] = Concentration in nmol/plate to induce 50 revertants/plate.; format: ADME
In short: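 Ames plate incorporation, S. typhimurium TA 1535, Aroclor-induced male hamster liver S9; duplicate plates, 10-point range 1–1000 µg/plate; 37 °C, 48 h; revertants counted by hand tally. Potency index: concentration (nmol/plate) inducing 50 revertants/plate, taken from linear portion of dose–response curve.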

Salmonella typhimurium [4] = test: Mutagenicity against Salmonella tester strain TA 1535 without hamster S9 mix (3 mg/plate) in cells.; format: functional, Salmonella enterica subsp. enterica serovar Typhimurium
Salmonella typhimurium [5] = test: compound was tested for mutagenicity against Salmonella tester strain TA 1535 with hamster S9 mix (3 mg/plate) in cells at dose of 2.5 ug; format: functional, Salmonella enterica subsp. enterica serovar Typhimurium
In short: (§1)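 Plate incorporation assay in S. typhimurium TA 1535 with Aroclor-induced male hamster liver S9 (3 mg/plate). Compound in Me2SO, 1–1000 µg/plate, duplicate plates, mean revertants/plate; incubated 37 °C for 48 h, colonies hand-counted. Positive if two consecutive doses gave revertants more than twice the concurrent control mean.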

Salmonella typhimurium [6] = test: compound was tested for mutagenicity against Salmonella tester strain TA 1535 with hamster S9 mix (3 mg/plate) in cells at dose of 100 ug; format: functional, Salmonella enterica subsp. enterica serovar Typhimurium
In short: as §1

Salmonella typhimurium [7] = test: compound was tested for mutagenicity against Salmonella tester strain TA 1535 with out hamster S9 mix (3 mg/plate) in cells at dose of 5 ug; format: functional, Salmonella enterica subsp. enterica serovar Typhimurium
In short: (§2)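 Plate incorporation assay in S. typhimurium TA 1535 without S9 activation. Compound in Me2SO, 1–1000 µg/plate, duplicate plates, mean revertants/plate; incubated 37 °C for 48 h, colonies hand-counted. Positive if two consecutive doses gave revertants more than twice the concurrent control mean.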

Salmonella typhimurium [8] = test: compound was tested for mutagenicity against Salmonella tester strain TA 1535 with hamster S9 mix (3 mg/plate) in cells at dose of 5 ug; format: functional, Salmonella enterica subsp. enterica serovar Typhimurium
In short: as §1

Salmonella typhimurium [9] = test: compound was tested for mutagenicity against Salmonella tester strain TA 1535 with out hamster S9 mix (3 mg/plate) in cells at dose of 500 ug; format: functional, Salmonella enterica subsp. enterica serovar Typhimurium
In short: as §2

Salmonella typhimurium [10] = test: compound was tested for mutagenicity against Salmonella tester strain TA 1535 with hamster S9 mix (3 mg/plate) in cells at dose of 1000 ug; format: functional, Salmonella enterica subsp. enterica serovar Typhimurium
In short: as §1

Salmonella typhimurium [11] = test: compound was tested for mutagenicity against Salmonella tester strain TA 1535 with hamster S9 mix (3 mg/plate) in cells at dose of 10 ug; format: functional, Salmonella enterica subsp. enterica serovar Typhimurium
In short: as §1

Salmonella typhimurium [12] = test: compound was tested for mutagenicity against Salmonella tester strain TA 1535 with hamster S9 mix (3 mg/plate) in cells. Activity expressed as no. of cells; format: functional, Salmonella enterica subsp. enterica serovar Typhimurium
In short: as §1

Salmonella typhimurium [13] = test: compound was tested for mutagenicity against Salmonella tester strain TA 1535 with out hamster S9 mix (3 mg/plate) in cells at dose of 1 ug; format: functional, Salmonella enterica subsp. enterica serovar Typhimurium
In short: as §2

Salmonella typhimurium [14] = test: compound was tested for mutagenicity against Salmonella tester strain TA 1535 with hamster S9 mix (3 mg/plate) in cells at dose of 250 ug; format: functional, Salmonella enterica subsp. enterica serovar Typhimurium
In short: as §1

Salmonella typhimurium [15] = test: compound was tested for mutagenicity against Salmonella tester strain TA 1535 with hamster S9 mix (3 mg/plate) in cells at dose of 1 ug; format: functional, Salmonella enterica subsp. enterica serovar Typhimurium
In short: as §1

Salmonella typhimurium [16] = test: compound was tested for mutagenicity against Salmonella tester strain TA 1535 with out hamster S9 mix (3 mg/plate) in cells at dose of 250 ug; format: functional, Salmonella enterica subsp. enterica serovar Typhimurium
In short: as §2

Salmonella typhimurium [17] = test: compound was tested for mutagenicity against Salmonella tester strain TA 1535 with out hamster S9 mix (3 mg/plate) in cells at dose of 100 ug; format: functional, Salmonella enterica subsp. enterica serovar Typhimurium
In short: as §2

Salmonella typhimurium [18] = test: compound was tested for mutagenicity against Salmonella tester strain TA 1535 with out hamster S9 mix (3 mg/plate) in cells at dose of 2.5 ug; format: functional, Salmonella enterica subsp. enterica serovar Typhimurium
In short: as §2

Salmonella typhimurium [19] = test: compound was tested for mutagenicity against Salmonella tester strain TA 1535 with hamster S9 mix (3 mg/plate) in cells.; format: functional, Salmonella enterica subsp. enterica serovar Typhimurium
In short: as §1

Salmonella typhimurium [20] = test: compound was tested for mutagenicity against Salmonella tester strain TA 1535 with out hamster S9 mix (3 mg/plate) in cells.; format: functional, Salmonella enterica subsp. enterica serovar Typhimurium
In short: as §2

Salmonella typhimurium [21] = test: compound was tested for mutagenicity against Salmonella tester strain TA 1535 with out hamster S9 mix (3 mg/plate) in cells at dose of 25 ug; format: functional, Salmonella enterica subsp. enterica serovar Typhimurium
In short: as §2

Salmonella typhimurium [22] = test: compound was tested for mutagenicity against Salmonella tester strain TA 1535 with hamster S9 mix (3 mg/plate) in cells at dose of 500 ug; format: functional, Salmonella enterica subsp. enterica serovar Typhimurium
In short: as §1

Salmonella typhimurium [23] = test: compound was tested for mutagenicity against Salmonella tester strain TA 1535 with out hamster S9 mix (3 mg/plate) in cells at dose of 50 ug; format: functional, Salmonella enterica subsp. enterica serovar Typhimurium
In short: as §2

Salmonella typhimurium [24] = test: compound was tested for mutagenicity against Salmonella tester strain TA 1535 with hamster S9 mix (3 mg/plate) in cells at dose of 25 ug; format: functional, Salmonella enterica subsp. enterica serovar Typhimurium
In short: as §1

Salmonella typhimurium [25] = test: compound was tested for mutagenicity against Salmonella tester strain TA 1535 with out hamster S9 mix (3 mg/plate) in cells at dose of 1000 ug; format: functional, Salmonella enterica subsp. enterica serovar Typhimurium
In short: as §2

Salmonella typhimurium [26] = test: compound was tested for mutagenicity against Salmonella tester strain TA 1535 with out hamster S9 mix (3 mg/plate) in cells at dose of 10 ug; format: functional, Salmonella enterica subsp. enterica serovar Typhimurium
In short: as §2

Salmonella typhimurium [27] = test: compound was tested for mutagenicity against Salmonella tester strain TA 1535 with hamster S9 mix (3 mg/plate) in cells at dose of 50 ug; format: functional, Salmonella enterica subsp. enterica serovar Typhimurium
In short: as §1

For CN(Cc1cccc(C#N)c1)N=O, which “No. of revertants per plate” value (Salmonella typhimurium [1]) is on record?
The value was 3053.

What about the “No. of revertants per plate” value (Salmonella typhimurium [2]) of the same molecule?
The value was 185.

And the “Log 1/C” value [3]?
The value was -2.139.

And the Activity (Salmonella typhimurium [4])?
Its Activity is 14.

For CN(Cc1ccc(F)cc1)N=O, which “No. of revertants per plate” value (Salmonella typhimurium [5]) is on record?
Its value is 15.

What about the “No. of revertants per plate” value (Salmonella typhimurium [6]) of the same molecule?
Its value is 71.

What about the “No. of revertants per plate” value (Salmonella typhimurium [7]) of the same molecule?
Its value is 21.

What about the “No. of revertants per plate” value (Salmonella typhimurium [8]) of the same molecule?
The value was 21.

What about the “No. of revertants per plate” value (Salmonella typhimurium [9]) of the same molecule?
The value was 19.

What about the “No. of revertants per plate” value (Salmonella typhimurium [10]) of the same molecule?
The value was 126.

And the “No. of revertants per plate” value (Salmonella typhimurium [11])?
The value was 22.

What about the Activity (Salmonella typhimurium [12]) of the same molecule?
The Activity was 19.

What about the “No. of revertants per plate” value (Salmonella typhimurium [13]) of the same molecule?
The value was 18.

And the “No. of revertants per plate” value (Salmonella typhimurium [14])?
Its value is 71.

What about the “No. of revertants per plate” value (Salmonella typhimurium [15]) of the same molecule?
Its value is 15.

And the “No. of revertants per plate” value (Salmonella typhimurium [16])?
Its value is 11.

What about the “No. of revertants per plate” value (Salmonella typhimurium [17]) of the same molecule?
Its value is 22.

And the “No. of revertants per plate” value (Salmonella typhimurium [18])?
Its value is 8.

What about the Activity (Salmonella typhimurium [19]) of the same molecule?
Its Activity is 24.

What about the Activity (Salmonella typhimurium [20]) of the same molecule?
The Activity was 8.

And the “No. of revertants per plate” value (Salmonella typhimurium [21])?
Its value is 20.

And the “No. of revertants per plate” value (Salmonella typhimurium [22])?
The value was 94.

And the “No. of revertants per plate” value (Salmonella typhimurium [23])?
The value was 16.

And the “Log 1/C” value [3]?
Its value is -2.969.

What about the “No. of revertants per plate” value (Salmonella typhimurium [24]) of the same molecule?
Its value is 27.

What about the “No. of revertants per plate” value (Salmonella typhimurium [25]) of the same molecule?
The value was 15.

What about the Activity (Salmonella typhimurium [4]) of the same molecule?
Its Activity is 15.

And the “No. of revertants per plate” value (Salmonella typhimurium [26])?
Its value is 17.

What about the “No. of revertants per plate” value (Salmonella typhimurium [27]) of the same molecule?
Its value is 39.

Which results are given for CN(Cc1ccc([N+](=O)[O-])cc1)N=O?
No. of revertants per plate (Salmonella typhimurium [1]): 23; No. of revertants per plate (Salmonella typhimurium [2]): 176; Log 1/C [3]: -2.202; Activity (Salmonella typhimurium [4]): 19

What does the source list for CN(Cc1cccc(Cl)c1)N=O?
No. of revertants per plate (Salmonella typhimurium [1]): 15; No. of revertants per plate (Salmonella typhimurium [2]): 215; Log 1/C [3]: -1.512; Activity (Salmonella typhimurium [4]): 17

With CN(Cc1ccc(Cl)cc1)N=O as the molecule, how does the “No. of revertants per plate” value (Salmonella typhimurium [5]) read?
The value was 19.

And the “No. of revertants per plate” value (Salmonella typhimurium [6])?
Its value is 136.

What about the “No. of revertants per plate” value (Salmonella typhimurium [7]) of the same molecule?
The value was 14.

What about the “No. of revertants per plate” value (Salmonella typhimurium [8]) of the same molecule?
The value was 21.

What about the “No. of revertants per plate” value (Salmonella typhimurium [9]) of the same molecule?
Its value is 24.

What about the “No. of revertants per plate” value (Salmonella typhimurium [10]) of the same molecule?
Its value is 192.

What about the “No. of revertants per plate” value (Salmonella typhimurium [11]) of the same molecule?
Its value is 24.

What about the Activity (Salmonella typhimurium [12]) of the same molecule?
Its Activity is 23.

What about the “No. of revertants per plate” value (Salmonella typhimurium [13]) of the same molecule?
The value was 17.

And the “No. of revertants per plate” value (Salmonella typhimurium [14])?
The value was 221.

And the “No. of revertants per plate” value (Salmonella typhimurium [15])?
Its value is 18.

What about the “No. of revertants per plate” value (Salmonella typhimurium [16]) of the same molecule?
The value was 19.

What about the “No. of revertants per plate” value (Salmonella typhimurium [17]) of the same molecule?
The value was 19.

What about the “No. of revertants per plate” value (Salmonella typhimurium [18]) of the same molecule?
The value was 16.

What about the Activity (Salmonella typhimurium [19]) of the same molecule?
Its Activity is 22.

What about the Activity (Salmonella typhimurium [20]) of the same molecule?
The Activity was 19.

And the “No. of revertants per plate” value (Salmonella typhimurium [21])?
Its value is 21.

And the “No. of revertants per plate” value (Salmonella typhimurium [22])?
Its value is 166.

And the “No. of revertants per plate” value (Salmonella typhimurium [23])?
Its value is 19.

And the “Log 1/C” value [3]?
Its value is -1.933.

What about the “No. of revertants per plate” value (Salmonella typhimurium [24]) of the same molecule?
Its value is 42.

What about the “No. of revertants per plate” value (Salmonella typhimurium [25]) of the same molecule?
Its value is 17.

And the Activity (Salmonella typhimurium [4])?
The Activity was 22.

What about the “No. of revertants per plate” value (Salmonella typhimurium [26]) of the same molecule?
The value was 18.

What about the “No. of revertants per plate” value (Salmonella typhimurium [27]) of the same molecule?
Its value is 77.

For CN(Cc1cccc([N+](=O)[O-])c1)N=O, which “Log 1/C” value [3] is on record?
Its value is -1.796.

Which “No. of revertants per plate” value (Salmonella typhimurium [1]) does the source give for COc1ccc(CN(C)N=O)cc1 here?
The value was 15.

What about the “No. of revertants per plate” value (Salmonella typhimurium [2]) of the same molecule?
The value was 24.

What about the Activity (Salmonella typhimurium [4]) of the same molecule?
Its Activity is 12.

What does the source list for CN(Cc1ccc(C#N)cc1)N=O?
No. of revertants per plate (Salmonella typhimurium [1]): 12; No. of revertants per plate (Salmonella typhimurium [2]): 180; Log 1/C [3]: -2.78; Activity (Salmonella typhimurium [4]): 15
